# Compound activity as filed in PubChem BioAssay.
# NPY Y2 blocker: NPY-Y2 (human) receptor antagonism. NPY-Y2 expressing cells, antagonist mode. 140,000 compounds, 0.99% hits. P49146. inhibition, % at 2.7 µM. AID 793; in the data active means inhibition above about 17%
# Target sequence (P49146 whole entry, looked up): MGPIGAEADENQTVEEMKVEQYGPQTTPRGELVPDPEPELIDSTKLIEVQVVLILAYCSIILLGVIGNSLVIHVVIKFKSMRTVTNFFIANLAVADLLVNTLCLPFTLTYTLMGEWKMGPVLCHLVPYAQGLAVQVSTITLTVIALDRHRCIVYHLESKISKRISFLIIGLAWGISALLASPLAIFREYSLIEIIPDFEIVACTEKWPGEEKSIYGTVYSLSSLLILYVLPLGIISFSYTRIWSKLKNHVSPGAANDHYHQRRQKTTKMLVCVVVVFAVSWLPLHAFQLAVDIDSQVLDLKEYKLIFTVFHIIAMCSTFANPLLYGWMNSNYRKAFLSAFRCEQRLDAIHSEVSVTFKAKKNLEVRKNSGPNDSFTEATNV
# NPY Y1 blocker: NPY-Y1 (human) receptor antagonism; P25929; 200,000 compounds, 1% hits; inhibition, % at 3.6 µM; HEK293-CNG Y1 cells, membrane potential fluorescence; NPY at EC95, then isoproterenol; AID 1040;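 active means inhibition above the campaign mean inhibition of all tested compounds plus 3 SD, cut at about 20% in these data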
#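 Material: HEK293 cells with Y1 receptor plus CNG channel; times: compound incubation 1 h at room temperature, readout 45 min post-stimulation; signal: fluorescence, membrane potential probe; read-out basis: fluorescence ratio normalized to % inhibition between controls; benchmarks: full-block control isoproterenol-only wells, zero-block control NPY plus isoproterenol wells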
# NPY-Y2 PAM-ag: human NPY-Y2 potentiation or agonism, primary screen. cells expressing NPY-Y2, potentiator/agonist read-out. 220,000 compounds, 0.45% hits. activation, % at 3.6 µM. P49146; in the data active means activation above about 27%;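 further: cells stimulated with NPY near EC25 plus isoproterenol at EC100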
# NPY1 pot ag: human NPY-Y1 potentiation or agonism, primary screen | P25929 | NPY-Y1 expressing cells, potentiator/agonist activation | activation, % at 3.6 µM | 220,000 compounds, 0.37% hits | AID 1304; in the data active means activation above about 33%, passing the limit was not always enough;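 further: cells stimulated with NPY at EC10 then isoproterenol at EC100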
# A number is an active result; – = inactive; · = not tested or not shown. Compounds with a hit are over-represented: about 1.8% of the library has one in this group of screens.
SMILES,NPY Y2 blocker,NPY Y1 blocker,NPY-Y2 PAM-ag,NPY1 pot ag
Cc1c(Nc2nc(-c3ccccc3)cs2)c(=O)n(-c2ccccc2)n1C,–,–,78.5,59.3
CCCCc1nc2cc(Cl)ccc2o1,·,–,–,–
c1ccc(CCN(Cc2ccccc2)C2CCN(C3CCCC3)CC2)cc1,·,21.4,–,–
CCOC(=O)N1CCN(CC(O)COc2ccccc2C(C)C)CC1 (stereo not given),–,–,58.8,79.0
COc1ccc(OCC(=O)N2CCN(c3cccc(C(F)(F)F)c3)CC2)cc1,–,–,99.8,71.8
CC(C)Nc1ccc(Nc2ccnc3cc4ccccc4cc23)cc1,·,·,75.1,80.8
CCC(NC(C)C)C(O)c1ccc(O)c2[nH]c(=O)ccc12 (stereo not given),–,–,69.0,76.5
Cc1cccc(C)c1NC(=O)CN(C)CC(=O)Nc1ccccc1Oc1ccccc1,·,21,–,–
Cc1ccc(CSc2nc3ccccc3c(=O)n2CCCC(=O)NCc2ccco2)cc1,–,–,–,–
Cc1ncoc1C(=O)N1CCCC(C(=O)c2ccc(-c3ccccc3)cc2)C1 (stereo not given),·,–,–,–
C=CC[n+]1c(-c2ccc(OCC)cc2)csc1NNC(=O)Nc1ccccc1,–,–,80.8,94.6
CCOC(=O)N1CCN(CC(O)COc2cc(C)ccc2C(C)C)CC1 (stereo not given),–,–,81,92
Cc1ccc(NS(=O)(=O)c2cc([N+](=O)[O-])ccc2NNC(=S)Nc2cc(C)ccc2C)c(C)c1,–,–,–,–
Nc1nonc1C(=O)NCCNCc1cc(Br)ccc1OCc1ccccc1F,43.1,44.2,–,–
FC(F)(F)c1ccccc1CN1CCN(C2CCCCCC2)CC1,21.9,23.2,–,–
CC(NCC(O)COC1CCC(C(C)(C)C)CC1)c1ccccc1 (stereo not given),·,–,–,–
CCOC(=O)Cn1c(=O)oc2cc(S(=O)(=O)N3CCCc4ccccc43)ccc21,–,–,–,–
Cc1cc(/C=N/NC(=O)Cn2c3ccccc3c(=O)c3ccccc32)c(C)n1-c1ccccc1,–,–,50.3,49.7
CN1CCN(C2=C(NS(=O)(=O)c3cccs3)C(=O)c3ccccc3C2=O)CC1,·,·,–,–
Cn1cccc1/C=N/N1CCN(c2ccccc2)CC1,·,–,–,–
Cc1cc(C)c(S(=O)(=O)Nc2ccc(OCC(=O)O)cc2)c(C)c1,–,–,50.8,47.4
O=C(COC(=O)/C=C/c1ccccc1Cl)NC1CCCCCC1,·,–,–,–
CCOC(=O)N1CCC(n2c(SCC(=O)NCCC3=CCCCC3)nc3ccccc3c2=O)CC1,19.1,36.2,–,–
COc1ccc(-c2noc(CSc3nc4ccccc4c(=O)n3-c3ccccc3)n2)cc1,–,–,–,–
Cc1ccc(NC(=O)c2c(C)nn(-c3ccccc3)c2Cl)c(C)c1,–,–,–,–
SMILES,NPY Y2 blocker,NPY Y1 blocker,NPY-Y2 PAM-ag,NPY1 pot ag
O=C1C(NS(=O)(=O)c2cccs2)=C(N2CCOCC2)C(=O)c2ccccc21,·,·,–,–
O=C(Nc1ccccc1N1CCN(c2ccc(F)cc2)CC1)c1ccccc1,29.2,49.0,–,–
N/C(=N\OCc1ccc([N+](=O)[O-])cc1)c1ccncc1,·,–,–,–
CC1(C)CC(=O)C2=C(C1)OC(N)=C(C#N)C2c1cn(-c2ccccc2)nc1-c1ccc(F)cc1 (stereo not given),–,–,65.4,67.9
c1ccc(-c2nc(-n3nc4ccccc4n3)nc3ccccc23)cc1,26.5,–,–,–
COc1ccc(C(=O)Nc2ccc(Cl)cc2C(=O)NCc2ccco2)cc1,19,25,–,–
c1ccc2c3c([nH]c2c1)-c1[nH]ncc1CC3,–,–,–,–
O=C(NCCN1CCOCC1)c1cnn2c(-c3ccccc3)cc(-c3ccccc3)nc12,20.1,35.6,–,–
CN(C)c1ccc(/C=N/N=C(N)N)cc1[N+](=O)[O-],·,–,–,–
CCC(c1nnnn1C(C)(C)C)N1CCN(C2CCCC2)CC1 (stereo not given),–,–,–,–
CC(=O)c1cc(CN2CCN(C3CCN(C(C)C)CC3)C(CCO)C2)cs1 (stereo not given),·,–,–,–
CN(C)C(=O)C1C2NC(=S)N(c3cccc(Cl)c3)C1(C)Oc1ccc(Cl)cc12 (stereo not given),·,–,29,51
Cn1c2ccccc2c2cc(C(=O)O)ccc21,–,–,–,–
O=C(COC(=O)CC12CC3CC(CC(Br)(C3)C1)C2)NC(=O)NCc1ccco1,–,–,–,–
COc1ccc(Cc2noc(CN3CCCN(C4Cc5ccccc5C4)CC3)n2)cc1OC,·,–,–,–
COc1ccc(N2CCN(c3oc(COc4ccccc4)nc3C#N)CC2)cc1,27,39,–,–
CN(C)S(=O)(=O)c1ccc2nc(NC(=O)c3cccnc3)sc2c1,–,–,–,–
CN(C)C(=O)OCC1COc2ccccc2O1 (stereo not given),·,·,–,–
CCC(C)NC(=O)CSc1nc2ccc(N3CCOCC3)cc2c(=O)n1CCc1ccccc1 (stereo not given),–,–,–,–
O=C(Nc1nc2ccccc2n1CCOc1ccc(Cl)cc1)c1ccco1,31.4,24.1,–,–
Cc1nn(Cc2ccccc2Cl)c(C)c1C(=O)NCc1ccco1,–,–,–,–
COC(=O)c1cccnc1-n1c(=O)c2cccnc2n(Cc2cccc(C(F)(F)F)c2)c1=O,·,–,–,–
O=C(NCc1cccnc1)/C(=C\c1ccc(-c2ccc(Br)cc2)o1)S(=O)(=O)c1ccccc1,–,–,–,–
CC(C)CC(c1nnnn1Cc1ccc(F)cc1)N1CCC(C(N)=O)CC1 (stereo not given),·,–,–,–
CC(NC(=O)c1cc(Br)ccc1Br)c1ccccc1 (stereo not given),·,–,–,–
SMILES,NPY Y2 blocker,NPY Y1 blocker,NPY-Y2 PAM-ag,NPY1 pot ag
CO/N=C/c1ccc(OC)c(Oc2nc(OC)cc(OC)n2)c1,·,–,–,–
O=C(N/N=C/C1CC2C=CC1C2)c1ccccc1O (stereo not given),·,·,–,–
CC(=O)SC(C)CC(=O)Nc1ccccc1 (stereo not given),–,–,33.7,41.9
COc1ccc(N(C(=O)CCl)C(C(=O)NCCc2ccccc2)c2cccs2)cc1 (stereo not given),–,–,35.1,54.1
O=C(COc1ccc(Cl)cc1)NCCSCc1cccc(Cl)c1,17.1,–,–,–
CCOC(=O)c1sc(NC(=O)CSc2nnc(C)s2)c(C(=O)OCC)c1C,–,–,–,–
Cc1cccc(/C(N)=N/OC(=O)CCCN2C(=O)c3ccccc3C2=O)c1,–,29.2,–,–
Cc1nn(-c2cc(N3CCCCCC3)ccc2[N+](=O)[O-])c(=O)c2ccccc12,–,–,41.4,84.8
CCN(CC)CC(O)COc1ccccc1C(=O)CCc1ccccc1 (stereo not given),–,–,39.3,51.4
CCc1cccc(CC)c1NC(=O)COC(=O)C1(c2ccc(Cl)cc2)CCCC1,18.6,40.2,–,–
N#Cc1nc(-c2ccco2)oc1N1CCN(c2ccccc2)CC1,–,26.1,–,–
CCCN(CCC)C(=O)NC1CC(=O)N(c2ccc(OC)cc2)C1 (stereo not given),–,–,–,–
Cc1cc(C)cc(OCc2nc3ncc(Br)cc3[nH]2)c1,–,–,–,–
COc1ccc(/C=C\C(=O)c2c(O)ccc3c(C)cc(=O)oc23)cc1,–,–,–,–
